Autophagy mod – autophagy modulators in MEF cells, primary screen, imaging, high-content, MEF GFP-LC3; calls only at 10 µM (by protocol); MEF GFP-LC3 puncta imaging; test concentration mostly 10 µM; AID 463193, 2010; 190,000 tested, 0.98% active;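 active = percentage of spot-positive cells more than 3 SD above its plate mean, without a fluorescence outlier flag or 80% toxicity; inconclusive = no clear call, values can overlap the other calls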;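 also: spot-positive cell cutoff set from DMSO-treated cells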
SKKanGAS inh – S. pyogenes SKKanGAS growth inhibitors in kanamycin, primary screen, streptokinase expression inhibitor project, SKKanGAS strain, BacTiter-Glo luminescence; 300,000 tested, 1.3% active; AID 1662, 2009; inhibition, % at 7.5 µM; 6 h;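 active = mean replicate score, as percent of positive control median, at least 50; inconclusive = mean below 50 but one replicate at or above 50; inactive = mean and every replicate below 50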;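 also: strain carries kanamycin resistance gene driven by streptokinase promoter and grows in 40 µg/ml kanamycin; loss of luminescence reflects streptokinase promoter inhibition or plain growth inhibition; 0% = median of DMSO wells and 100% = positive control at its reference dose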
Cl transport mod – KCC2 cotransporter modulators, thallium flux, primary screen, cell-based, HEK293 KCC2, FluoZin-2 fluorescence, MLSMR; AID 1456, 2008; 190,000 tested, 2.2% active; B-score of Tl+ flux slope (higher = more flux/activation; lower = inhibition) at 10 µM; KCC2 cells, thallium flux FluoZin-2 fluorescence; Solute carrier family 12 member 5 (Homo sapiens), Q9H2X9;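 active = thallium flux slope and its plate-corrected score both differing from the plate sample mean at a set confidence after two filtering rounds, in either direction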;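 also: slope of fluorescence scaled to starting intensity during 10 to 20 s after thallium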
Target sequence (Q9H2X9 whole entry, looked up): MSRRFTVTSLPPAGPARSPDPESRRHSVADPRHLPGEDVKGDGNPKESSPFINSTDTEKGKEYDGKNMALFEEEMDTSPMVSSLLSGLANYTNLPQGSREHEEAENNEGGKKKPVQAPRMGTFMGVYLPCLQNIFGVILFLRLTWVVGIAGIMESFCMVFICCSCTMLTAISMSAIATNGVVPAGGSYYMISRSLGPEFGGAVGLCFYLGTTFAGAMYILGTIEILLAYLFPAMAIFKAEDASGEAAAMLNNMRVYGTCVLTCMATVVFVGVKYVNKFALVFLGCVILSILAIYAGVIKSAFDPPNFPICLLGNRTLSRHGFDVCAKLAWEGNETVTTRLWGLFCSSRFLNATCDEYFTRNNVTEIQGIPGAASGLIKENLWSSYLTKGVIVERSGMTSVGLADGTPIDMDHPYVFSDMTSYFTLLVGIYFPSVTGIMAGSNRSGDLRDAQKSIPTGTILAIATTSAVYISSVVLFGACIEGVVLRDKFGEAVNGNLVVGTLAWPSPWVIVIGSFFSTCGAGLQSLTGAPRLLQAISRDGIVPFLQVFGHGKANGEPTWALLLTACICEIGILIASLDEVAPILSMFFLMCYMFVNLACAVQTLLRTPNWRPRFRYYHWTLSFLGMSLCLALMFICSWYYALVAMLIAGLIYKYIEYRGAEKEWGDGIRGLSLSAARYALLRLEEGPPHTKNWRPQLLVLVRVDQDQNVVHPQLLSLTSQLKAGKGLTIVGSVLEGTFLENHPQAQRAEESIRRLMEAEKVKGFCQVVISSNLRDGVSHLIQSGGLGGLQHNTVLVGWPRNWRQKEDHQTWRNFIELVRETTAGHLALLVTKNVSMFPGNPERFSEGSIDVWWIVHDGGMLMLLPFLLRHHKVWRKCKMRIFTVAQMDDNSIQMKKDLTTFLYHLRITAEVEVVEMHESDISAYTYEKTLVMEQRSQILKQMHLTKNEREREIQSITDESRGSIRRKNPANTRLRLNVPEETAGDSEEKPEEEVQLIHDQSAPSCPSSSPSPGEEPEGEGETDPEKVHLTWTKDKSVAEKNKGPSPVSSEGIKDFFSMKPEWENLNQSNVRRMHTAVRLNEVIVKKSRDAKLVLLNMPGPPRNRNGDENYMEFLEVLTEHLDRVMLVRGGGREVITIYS
WT yeast gro inh – growth inhibition of WT strain, primary screen, mitochondrial fusion inhibitor project, WT and mutant strains, chemical genetic | mitochondrial fusion phenotypic screen | inhibition, % at 10 µM | 190,000 tested, 2.1% active | AID 1362, 2008; in the data active = inhibition above about 58%; tested in S. cerevisiae
Ins promoter up – insulin promoter activators in MIN6 cells, imaging, high-content screening, mouse beta cells | MIN6 insulin promoter-GFP reporter; active compounds read high | z-score at 5 µM | 190,000 tested, 0.3% active | AID 1625, 2009;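 active = z-score above 3 at 5 µM with at least 500 cells counted in the well; inconclusive = wells under 500 cells, flagged as cytotoxic or low count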
Rad51 HR inh – human RAD51 strand exchange inhibitors, primary screen, biochemical, fluorescence | hRad51 DNA strand exchange, fluorescence dequenching | 200,000 tested, 0.085% active | inhibition, % at 10 µM | AID 1385, 2008;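 active = inhibition above 40% at the single screening dose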;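 also: 0% = DMSO control wells and 100% = blanks with heterologous ssDNA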
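Material: human Rad51–ssDNA filaments; Probe or stimulus: labelled 47-mer dsDNA for strand exchange; Doses: single 10 µM dose; Incubation: 37 °C 15-min filament assembly, 30-min compound preincubation, 15-min exchange; Technique: FRET fluorescence dequenching, excitation 485 nm, emission 520 nm; Measure: Fluorescence-based percent inhibition, control- and blank-normalised; Benchmarks: plate control and blank wells.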
The depositor's hits bear a star; i = inactive; ? = inconclusive; · = no result given; + = active, no number. This is a sample that favours compounds with a hit; in the whole collection about 4.2% have one here.

SMILES	Autophagy mod	SKKanGAS inh	Cl transport mod	WT yeast gro inh	Ins promoter up	Rad51 HR inh
Cc1csc(NC(=O)CCCC(=O)c2ccccc2)n1	·	0	·	·	·	·
COc1ccccc1C(=O)NNC(=O)C(=O)Nc1cccc(Cl)c1C	·	53*	·	·	·	·
COc1ccc(-c2cc3nc(C)n(N)c(=O)c3s2)cc1	·	88*	-0.85	·	-0.68	18
CC(=O)Nc1cccc(NC(=O)Nc2ccc(C(C)=O)cc2)c1	i	-1	-0.063	1	-0.26	-2
Cc1cc(N(C)C)ccc1N=Nc1ccc2ncccc2c1	·	54*	-0.5	·	-0.08	-6
Cc1nc(CS(=O)c2ccc(Cl)cc2)cc(NCc2ccc(Cl)cc2Cl)n1 (stereo not drawn)	i	-9	·	59*	-1.5	-10
Cc1cccc(NC(=S)NNC(=O)c2csc(C(C)C)c2)c1	i	0	16*	12	·	3
COc1ccccc1/C=C/CN1CCSCC1	·	4	·	·	·	·
CSc1ccc(/C=N/NC(=O)CNc2cccc3ccccc23)cc1	i	1	-0.25	12	-0.14	26
CN=C1S/C(=C\c2ccc(N3CCCC3)c(F)c2)C(=O)N1C	i	36	2	25	0.37	-40
O=[N+]([O-])c1ccc(O)c(/C=N/Nc2nc3ccccc3[nH]2)c1	i	71*	0.12	-7	-0.55	·
CCCCNC(=O)C1CC(=O)N(C2CCCCC2)C1 (stereo not drawn)	i	1	·	-6	3*	0
O=C(NC(=S)N1CCN(c2nc(-c3ccccc3)cs2)CC1)c1cncc(Br)c1	i	77*	70*	53	-0.4	5
CCCCNC(=O)/C(C#N)=c1\s/c(=C\c2ccccc2OC(F)F)c(=O)n1CCCOC	+	-1	-1.4	-4	4.5*	-17
Cc1cc(C)n(C(=O)CNC(=O)COc2ccccc2)n1	i	·	·	19	·	2
Cc1ccc(/C=N/n2c(-c3cccs3)n[nH]c2=S)cc1	i	12	30*	21	·	-3
Cn1c(=O)c(C#N)c(-c2ccc(F)cc2)c2cc(C(=O)c3cc(Cl)cc(Cl)c3O)cnc21	·	99*	-3	·	-0.39	7
COc1ccccc1N=Nc1ccc(O)c2ncccc12	·	94*	·	·	·	·
O=C(COC(=O)c1ccc2ccccc2n1)NCc1ccccc1	i	-1	-0.51	0	0.3	-6
Cc1ccc(-c2nc3cc(Br)cnc3nc2-c2ccc(C)cc2)cc1	i	40	0.11	77*	-0.89	5
Fc1cccc2sc(Nc3nc4ccccc4s3)nc12	i	16	12*	54	0.81	4
CCc1nccn1-c1cc(C(C)(C)C)nc2c(-c3ccc(Cl)cc3)cnn12	i	8	1.5	9	-0.6	1
O=C(CSc1nc2sc3c(c2c(=O)n1-c1ccccc1)CCCC3)N/N=C/c1ccc(C(=O)O)cc1	·	12	·	·	·	·
CC(=O)Nc1cccc(-c2csc(Nc3ccc(Cl)cn3)n2)c1	i	38	0.78	76*	-0.69	8
Cc1ccc(C(=O)NC(=S)Nc2ccc(CN3CCCCC3)cc2)c(C)c1	i	-3	1.8	-4	-2.4	-2
SMILES	Autophagy mod	SKKanGAS inh	Cl transport mod	WT yeast gro inh	Ins promoter up	Rad51 HR inh
O/N=C/c1cc(Br)cc(Br)c1OCc1ccccc1	i	34	0.37	60*	·	2
COc1ccc(Cl)cc1C(=O)Nc1ccc(NC(C)=O)cc1	i	3	-0.31	7	0.96	-1
CCCCNC(=S)Nc1ccc(Oc2ccccc2)cc1	i	2	0.78	65*	0.41	1
Cc1onc(-c2ccccc2)c1C(=O)NNC(=O)c1ccccc1O	·	27	·	·	·	·
CCOc1cc(S(=O)(=O)NCc2ccccc2)ccc1Br	i	-14	0.019	3	-1.1	28
O=c1[nH]c(C2CCN(S(=O)(=O)c3ccccc3C(F)(F)F)CC2)nc2c1nnn2Cc1cccc(F)c1	·	41	·	·	·	·
Cc1ccc(Cl)cc1N1CCN(S(=O)(=O)N2CCCCC2)CC1	i	11	0.99	73*	0.41	0
Cc1ccc(S(=O)(=O)n2ccc3c2CCCC3=O)cc1	·	9	·	·	·	·
C[n+]1c2n(c3ccccc31)N=C(c1ccc(-c3ccccc3)cc1)CS2	i	39	-0.7	87*	?	1
O=C(CSc1nnnn1-c1ccccc1)NCc1cccs1	i	0	-1.6	74*	0.29	-2
Cc1nc(SCc2cccc(F)c2)c2oc3ccccc3c2n1	·	55*	0.41	·	0.13	5
Cc1ccc(CNC(=O)C2CCC(=O)N2C(C)C)cc1 (stereo not drawn)	·	-2	·	·	·	·
CCC(C)NC(=O)C1CCN(S(=O)(=O)c2ccc(-n3cnnn3)cc2)CC1 (stereo not drawn)	·	-4	·	·	·	·
O=C(CN1CCN(c2nc(-c3ccccc3)cs2)CC1)NNC(=O)c1ccc(Br)cc1	i	9	0.13	-46	-0.09	3
CCSc1ccc2cc(OC)ccc2[n+]1CC	i	1	0.39	62*	0.17	-36
CCCc1nc2ccccc2c(=O)n1NC(=O)c1c(O)c2cccc3c2n(c1=O)CCC3	i	73*	-0.34	-1	0.37	4
CC1CCN(c2c(NCc3ccc(C(=O)N4CCc5ccccc54)cc3)c(=O)c2=O)CC1	+	8	-0.75	0	1.5	-10
CCOC(=O)Cn1c2ccc(F)cc2c2nc(C)sc21	i	-6	0.88	1	3.7*	2
O=C(/C=C/c1cccs1)NC(=S)Nc1ccccc1	i	5	·	12	0.11	4
Nc1c(CO)nnn1-c1ccccc1	i	-3	0.61	-30	0.11	13
C=C(C)COc1ccc(-c2nc(N)nc(C)c2Oc2ccccc2OC)c(O)c1	i	26	1.1	73*	0.47	-2
CC(OC(=O)CN1C(=O)NC2(CCCC2)C1=O)C(=O)c1ccccc1 (stereo not drawn)	·	0	·	·	·	·
CC1=C(C(=O)O)N2C(=O)C(NC(=O)c3ccccc3Cl)C2SC1 (stereo not drawn)	·	7	·	·	·	·
CS(=O)(=O)N1CCN(c2ccccc2NC(=S)NC(=O)c2cccs2)CC1	i	28	0.98	17	-0.98	-8

Source: PubChem (several laboratories)
